Data published in ChEMBL document CHEMBL3352730, “Synthesis and effects on cell viability of flavonols and 3-methyl ether derivatives on human leukemia cells” (Eur J Med Chem, 2014).
Calls of active or inactive are those of the source. The calls are words filed in the database; no cut-off is given here.

Experiments:
[1] = tested on: U-937; assay: Induction of cell cycle arrest in human U937 cells assessed as accumulation at G1 phase at 10 uM after 48 hrs by propidium iodide staining based flow cytometry (reference value: 51.9 +/- 0.9%); assay type: functional
[2] = tested on: HL-60; assay: Induction of cell cycle arrest in human HL60 cells assessed as accumulation at S phase at 1 uM after 48 hrs by propidium iodide staining based flow cytometry (reference value: 15.3 +/- 0.1%); assay type: functional
[3] = tested on: HL-60; assay: Induction of cell cycle arrest in human HL60 cells assessed as accumulation at S phase at 10 uM after 48 hrs by propidium iodide staining based flow cytometry (reference value: 15.3 +/- 0.1%); assay type: functional
[4] = tested on: U-937; assay: Induction of cell cycle arrest in human U937 cells assessed as accumulation at S phase at 1 uM after 12 hrs by propidium iodide staining based flow cytometry (reference value: 20.5 +/- 0.8%); assay type: functional
[5] = tested on: U-937; assay: Induction of cell cycle arrest in human U937 cells assessed as accumulation at S phase at 3 uM after 24 hrs by propidium iodide staining based flow cytometry (reference value: 18.6 +/- 0.3%); assay type: functional
[6] = tested on: U-937; assay: Induction of cell cycle arrest in human U937 cells assessed as accumulation at S phase at 10 uM after 24 hrs by propidium iodide staining based flow cytometry (reference value: 18.6 +/- 0.3%); assay type: functional
[7] = tested on: HL-60; assay: Induction of cell cycle arrest in human HL60 cells assessed as accumulation at G2/M phase at 1 uM after 12 hrs by propidium iodide staining based flow cytometry (reference value: 18.5 +/- 0.5%); assay type: functional
[8] = tested on: HL-60; assay: Induction of cell cycle arrest in human HL60 cells assessed as accumulation at G2/M phase at 3 uM after 24 hrs by propidium iodide staining based flow cytometry (reference value: 22.5 +/- 0.9%); assay type: functional
[9] = tested on: Raji; assay: Cytotoxicity against human Raji cells after 72 hrs by MTT assay; assay type: functional, cell-based
Method in brief: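 MTT colorimetric assay with 72 h continuous exposure. IC50 was fitted per experiment by non-linear regression. Values are means with SE from at least three independent experiments, each run in triplicate.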

[10] = tested on: HL-60; assay: Induction of apoptosis in human HL60 cells assessed as nuclear chromatin condensation at 30 uM after 24 hrs by Hoechst 33258 staining based fluorescence microscopy; assay type: functional, cell-based
Method in brief: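 HL-60 cells were treated at 30 µM for 24 h, stained with Hoechst 33258, and scored for chromatin condensation by fluorescence microscopy.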

[11] = tested on: HL-60; assay: Induction of cell cycle arrest in human HL60 cells assessed as accumulation at subG1 phase at 3 uM after 12 hrs by propidium iodide staining based flow cytometry (reference value: 6.1 +/- 0.5%); assay type: functional
[12] = tested on: HL-60; assay: Induction of cell cycle arrest in human HL60 cells assessed as accumulation at subG1 phase at 1 uM after 24 hrs by propidium iodide staining based flow cytometry (reference value: 3.4 +/- 0.3%); assay type: functional
[13] = tested on: HL-60; assay: Induction of cell cycle arrest in human HL60 cells assessed as accumulation at subG1 phase at 10 uM after 24 hrs by propidium iodide staining based flow cytometry (reference value: 3.4 +/- 0.3%); assay type: functional
[14] = tested on: U-937; assay: Induction of cell cycle arrest in human U937 cells assessed as accumulation at G2/M phase at 10 uM after 12 hrs by propidium iodide staining based flow cytometry (reference value: 24.2 +/- 1.2%); assay type: functional
[15] = tested on: U-937; assay: Induction of cell cycle arrest in human U937 cells assessed as accumulation at G2/M phase at 1 uM after 24 hrs by propidium iodide staining based flow cytometry (reference value: 22.8 +/- 1.6%); assay type: functional
[16] = tested on: U-937; assay: Induction of cell cycle arrest in human U937 cells assessed as accumulation at G2/M phase at 10 uM after 48 hrs by propidium iodide staining based flow cytometry (reference value: 19.1 +/- 1.1%); assay type: functional
[17] = tested on: MOLT-3; assay: Induction of apoptosis in human MOLT3 cells assessed as pro-caspase-6 cleavage by Western blotting method; assay type: functional, cell-based
Method in brief: (§1)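 Cells were exposed to a range of compound concentrations and harvested at 24 h. Lysates were immunoblotted for caspase proforms and cleaved forms, and for Bcl-2 family proteins.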

[18] = tested on: U-937; assay: Induction of apoptosis in human U937 cells assessed as pro-caspase-7 cleavage by Western blotting method; assay type: functional, cell-based
Method in brief: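 U937 cells exposed to increasing concentrations of the flavonol and harvested at 24 h. Lysates were immunoblotted with antibodies that detect both the pro-caspases and their cleaved forms.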

[19] = tested on: U-937; assay: Induction of apoptosis in human U937 cells assessed as pro-caspase-4 processing by Western blotting method; assay type: functional, cell-based; method in brief: as §1
[20] = tested on: HL-60; assay: Reduction in Bid expression in human HL60 cells by Western blotting method; assay type: functional, cell-based
Method in brief: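 Cells (HL-60, Molt-3 or U937) were incubated with increasing concentrations of compound and harvested at 24 h. Cell lysates were then immunoblotted for Bid and other Bcl-2 family members.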

[21] = tested on: HL-60; assay: Induction of apoptosis in human HL60 cells assessed as increase in caspase 8 activity using IETD-pNA substrate at 10 uM after 24 hrs; assay type: functional
Method in brief: (§2)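 Cells were given 10 µM for 24 h. Lysates were assayed for cleavage of DEVD-pNA (caspase-3/7), IETD-pNA (caspase-8) and LEHD-pNA (caspase-9). Results are expressed as fold over control, from three independent experiments in triplicate.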

[22] = tested on: U-937; assay: Induction of apoptosis in human U937 cells assessed as increase in caspase 9 activity using LEHD-pNA substrate at 10 uM after 24 hrs; assay type: functional, cell-based; method in brief: as §2
[23] = tested on: HL-60; assay: Induction of apoptosis in human HL60 cells in presence of JNK/SAPK inhibitor SP600125 after 24 hrs by propidium iodide staining based flow cytometry; assay type: functional, cell-based
[24] = tested on: HL-60; assay: Increase in DR4 expression in human HL60 cells at 10 30 uM after 24 hrs by immunoblotting method; assay type: functional, cell-based
Method in brief: (§3)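 HL-60 and U937 cells were treated with increasing concentrations for 24 h. Lysates were immunoblotted for TRAIL, DR4 and DR5.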

[25] = tested on: U-937; assay: Increase in TRAIL expression in human U937 cells at 10 30 uM after 24 hrs by immunoblotting method; assay type: functional, cell-based; method in brief: as §3
[26] = tested on: U-937; assay: Induction of cell cycle arrest in human U937 cells assessed as accumulation at subG1 phase at 1 uM after 48 hrs by propidium iodide staining based flow cytometry (reference value: 6.7 +/- 0.3%); assay type: functional
[27] = tested on: HL-60; assay: Induction of cell cycle arrest in human HL60 cells assessed as accumulation at G1 phase at 3 uM after 24 hrs by propidium iodide staining based flow cytometry (reference value: 53 +/- 1.1%); assay type: functional
[28] = tested on: HL-60; assay: Induction of cell cycle arrest in human HL60 cells assessed as accumulation at G1 phase at 1 uM after 48 hrs by propidium iodide staining based flow cytometry (reference value: 60.4 +/- 0.4%); assay type: functional
[29] = tested on: HL-60; assay: Induction of cell cycle arrest in human HL60 cells assessed as accumulation at G1 phase at 3 uM after 48 hrs by propidium iodide staining based flow cytometry (reference value: 60.4 +/- 0.4%); assay type: functional
[30] = tested on: U-937; assay: Induction of cell cycle arrest in human U937 cells assessed as accumulation at G1 phase at 10 uM after 12 hrs by propidium iodide staining based flow cytometry (reference value: 45.8 +/- 0.8%); assay type: functional
[31] = tested on: U-937; assay: Induction of cell cycle arrest in human U937 cells assessed as accumulation at G1 phase at 3 uM after 24 hrs by propidium iodide staining based flow cytometry (reference value: 49.8 +/- 1.5%); assay type: functional

Q: With `O=c1c(O)c(-c2ccc(Br)cc2)oc2ccccc12` as the compound, how does the Activity [1] read?
A: 41.4%

Q: And the Activity [2]?
A: 15.5%

Q: And the Activity [3]?
A: 7.3%

Q: What about the Activity [4] of the same compound?
A: 21.5%

Q: What about the Activity [5] of the same compound?
A: 24.7%

Q: And the Activity [6]?
A: 23.7%

Q: And the Activity [7]?
A: 19.4%

Q: What about the Activity [8] of the same compound?
A: 21.8%

Q: And the IC50 [9]?
A: 5.8 µM

Q: What about the Activity [10] of the same compound?
A: Active

Q: What about the Activity [11] of the same compound?
A: 6.3%

Q: And the Activity [12]?
A: 4.1%

Q: What about the Activity [13] of the same compound?
A: 20.4%

Q: What about the Activity [14] of the same compound?
A: 19.6%

Q: And the Activity [15]?
A: 25.2%

Q: What about the Activity [16] of the same compound?
A: 7%

Q: What about the Activity [17] of the same compound?
A: Active

Q: What about the Activity [18] of the same compound?
A: Active

Q: What about the Activity [19] of the same compound?
A: Active

Q: And the Activity [20]?
A: Active

Q: What about the “fold change (FC)” value [21] of the same compound?
A: 1.7

Q: What about the Activity [22] of the same compound?
A: Active

Q: And the Activity [23]?
A: Active

Q: And the Activity [24]?
A: Active

Q: What about the Activity [25] of the same compound?
A: Active

Q: What about the Activity [26] of the same compound?
A: 7%

Q: And the Activity [27]?
A: 50.1%

Q: What about the Activity [28] of the same compound?
A: 57.6%

Q: And the Activity [29]?
A: 40.4%

Q: What about the Activity [30] of the same compound?
A: 47.6%

Q: What about the Activity [31] of the same compound?
A: 42.3%
